Results: ChEMBL document CHEMBL4020840, “Synthesis and Biological Evaluation of Selenium-Containing 4-Anilinoquinazoline Derivatives as Novel Antimitotic Agents” (J Med Chem, 2018)

Experiments:
[1] = Growth inhibition of human HepG2/DOX cells after 48 hrs by MTT assay; assay type: functional, cell-based
Procedure, shortened: (§1)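 MTT assay: log-phase cells plated at 5 × 10³/well for 24 h, then exposed to a range of test concentrations for 48 h. MTT (5 mg/mL) added for 4 h, formazan dissolved in DMSO, absorbance read at 570 nm. IC50 is the concentration giving 50% growth inhibition, from dose-response curves; at least three independent experiments, mean ± SE.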

A549 [2] = assay: Induction of mitochondrial membrane disruption in human A549 cells assessed as cells with mitochondrial membrane potential loss at 4 nM after 48 hrs by JC1 staining based flow cytometry (reference value: 0.82%); assay type: functional
A549 [3] = assay: Induction of apoptosis in human A549 cells assessed as necrotic cells at 2 nM after 48 hrs by Annexin V-FITC/propidium iodide staining based flow cytometry relative to control; assay type: functional
HepG2 = assay: Growth inhibition of human HepG2 cells after 48 hrs by MTT assay; assay type: functional, cell-based; details: HepG2, 48 h; procedure, shortened: as §1
A549 [4] = assay: Induction of apoptosis in human A549 cells assessed as late apoptotic cells at 2 nM after 24 hrs by Annexin V-FITC/propidium iodide staining based flow cytometry (reference value: 0.08%); assay type: functional
A549 [5] = assay: Cell cycle arrest in human A549 cells assessed as accumulation at G2/M phase at 4 nM after 24 hrs by propidium iodide staining based flow cytometry (reference value: 10.13%); assay type: functional
Procedure, shortened: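 A549 seeded in six-well plates at 3 × 10⁵ cells/well and treated for 12 or 24 h; vehicle 0.01% DMSO. Cells fixed overnight in ice-cold 70% ethanol, treated with RNase A at 37 °C for 30 min, then stained with PI at 4 °C for 30 min. About 10 000 events acquired by flow cytometry at 488 nm; three experiments.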

A549 [6] = assay: Induction of apoptosis in human A549 cells assessed as live cells at 4 nM after 48 hrs by Annexin V-FITC/propidium iodide staining based flow cytometry (reference value: 98.49%); assay type: functional
A549 [7] = assay: Induction of mitochondrial membrane disruption in human A549 cells assessed as cells with intact mitochondrial membrane at 4 nM after 48 hrs by JC1 staining based flow cytometry (reference value: 99.13%); assay type: functional
LoVo = assay: Growth inhibition of human LoVo cells after 48 hrs by MTT assay; assay type: functional, cell-based; procedure, shortened: as §1
MCF7 = assay: Antiproliferative activity against human MCF7 cells after 48 hrs by MTT assay; assay type: functional, cell-based; details: MCF7, 48 h; procedure, shortened: as §1
A549 [8] = assay: Induction of apoptosis in human A549 cells assessed as early apoptotic cells at 2 nM after 24 hrs by Annexin V-FITC/propidium iodide staining based flow cytometry (reference value: 0.98%); assay type: functional
A549 [9] = assay: Induction of apoptosis in human A549 cells assessed as necrotic cells at 2 nM after 24 hrs by Annexin V-FITC/propidium iodide staining based flow cytometry (reference value: 0.10%); assay type: functional
A549 [10] = assay: Induction of apoptosis in human A549 cells assessed as live cells at 2 nM after 24 hrs by Annexin V-FITC/propidium iodide staining based flow cytometry (reference value: 98.84%); assay type: functional
A549 [11] = assay: Induction of apoptosis in human A549 cells assessed as early apoptotic cells at 4 nM after 48 hrs by Annexin V-FITC/propidium iodide staining based flow cytometry (reference value: 1.48%); assay type: functional
A549 [12] = assay: Induction of apoptosis in human A549 cells assessed as late apoptotic cells at 2 nM after 48 hrs by Annexin V-FITC/propidium iodide staining based flow cytometry (reference value: 0.03%); assay type: functional
A549 [13] = assay: Induction of apoptosis in human A549 cells assessed as necrotic cells at 4 nM after 24 hrs by Annexin V-FITC/propidium iodide staining based flow cytometry (reference value: 0.10%); assay type: functional
[14] = Resistance factor, ratio of IC50 for human A549/CDDP cells to IC50 for human A549 cells; assay type: functional
Procedure, shortened: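 MTT assay: log-phase cells were seeded at 5 × 10³/well for 24 h, then exposed to a concentration series for 48 h. MTT (5 mg/mL) was added for 4 h, formazan was dissolved in DMSO, and A570 was read. IC50 values came from dose–response curves of at least three independent experiments. Resistance factor = IC50 in the resistant line / IC50 in the parental sensitive line.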

A549 [15] = assay: Induction of mitochondrial membrane disruption in human A549 cells assessed as cells with mitochondrial membrane potential loss at 2 nM after 48 hrs by JC1 staining based flow cytometry (reference value: 0.82%); assay type: functional
A549 [16] = assay: Induction of apoptosis in human A549 cells assessed as early apoptotic cells at 4 nM after 24 hrs by Annexin V-FITC/propidium iodide staining based flow cytometry (reference value: 0.98%); assay type: functional
A549 [17] = assay: Induction of apoptosis in human A549 cells assessed as late apoptotic cells at 4 nM after 48 hrs by Annexin V-FITC/propidium iodide staining based flow cytometry (reference value: 0.03%); assay type: functional
A549/CDDP = assay: Growth inhibition of human A549/CDDP cells after 48 hrs by MTT assay; assay type: functional, cell-based; procedure, shortened: as §1
HeLa = assay: Antiproliferative activity against human HeLa cells after 48 hrs by MTT assay; assay type: functional, cell-based; procedure, shortened: as §1
L02 = assay: Antiproliferative activity against human LO2 cells after 48 hrs by MTT assay; assay type: cell-based; details: L02, 48 h; procedure, shortened: as §1
HCT-116 = assay: Growth inhibition of human HCT116 cells after 48 hrs by MTT assay; assay type: functional, cell-based; details: HCT-116, 48 h; procedure, shortened: as §1
[18] = Selectivity index, ratio of IC50 for human BJ cells to IC50 for human A549 cells; assay type: functional
Procedure, shortened: (§2)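 MTT assay in normal cells and A549: seeding at 5 × 10³ cells/well for 24 h, 48 h compound exposure, then 5 mg/mL MTT for 4 h, DMSO solubilisation and absorbance at 570 nm. IC50 values came from dose–response curves of at least three independent experiments. Selectivity ratio = IC50 in normal cells / IC50 in A549.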

A549 [19] = assay: Induction of apoptosis in human A549 cells assessed as necrotic cells at 4 nM after 48 hrs by Annexin V-FITC/propidium iodide staining based flow cytometry relative to control; assay type: functional
MDA-MB-231 = assay: Growth inhibition of human MDA-MB-231 cells after 48 hrs by MTT assay; assay type: functional, cell-based; details: MDA-MB-231, 48 h; procedure, shortened: as §1
A549 [20] = assay: Growth inhibition of human A549 cells after 48 hrs by MTT assay; assay type: functional, cell-based; details: A549, 48 h
BJ = assay: Antiproliferative activity against human BJ cells after 48 hrs by MTT assay; assay type: cell-based; procedure, shortened: as §1
[21] = Inhibition of porcine brain tubulin polymerization measured every 60 secs for 90 mins by DAPI staining based fluorescence assay; design: species or system Sus scrofa
Procedure, shortened: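 Purified tubulin was tested in a kit assay. Final buffer: 80 mM PIPES sesquisodium (pH 6.9), 2.0 mM MgCl₂, 0.5 mM EGTA, 1 mM GTP, 10.2% glycerol. Compound (0.1–10 μM) was prewarmed at 37 °C for 1 min before tubulin was added. DAPI reporter fluorescence (ex 340 / em 410 nm) was read every 60 s for 90 min. Area under the curve gave percent inhibition versus control and the IC50.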

[22] = Selectivity index, ratio of IC50 for HLF to IC50 for human A549 cells; procedure, shortened: as §2
A549 [23] = assay: Induction of apoptosis in human A549 cells assessed as live cells at 4 nM after 24 hrs by Annexin V-FITC/propidium iodide staining based flow cytometry (reference value: 98.84%); assay type: functional

C[Se]c1ccc(N(C)c2nc(C)nc3ccccc23)cc1
IC50 [1]: 8 nM | Activity (A549 [2]): 42.83% | Activity (A549 [3]): 3.19% | IC50 (HepG2): 4 nM | Activity (A549 [4]): 3.82% | Activity (A549 [5]): 87.16% | Activity (A549 [6]): 10.31% | Activity (A549 [7]): 56.98% | IC50 (LoVo): 9 nM | IC50 (MCF7): 10 nM | Activity (A549 [8]): 16.35% | Activity (A549 [9]): 0.9% | Activity (A549 [10]): 78.97% | Activity (A549 [11]): 54.14% | Activity (A549 [12]): 20.5% | Activity (A549 [13]): 2.28% | Ratio IC50 [14]: 4.09 | Activity (A549 [15]): 15.85% | Activity (A549 [16]): 26.51% | Activity (A549 [17]): 28.75% | IC50 (A549/CDDP): 9 nM | IC50 (HeLa): 3 nM | IC50 (L02): 19 nM | IC50 (HCT-116): 3 nM | Ratio IC50 [18]: 9.5 | Activity (A549 [19]): 6.8% | IC50 (MDA-MB-231): 4 nM | IC50 (A549 [20]): 2 nM | IC50 (BJ): 19 nM | IC50 [21]: 1890 nM | Ratio IC50 [22]: 10 | Activity (A549 [23]): 64.86%
